According to ChEMBL document CHEMBL2040794, “Synthesis and structure-activity analysis of new phosphonium salts with potent activity against African trypanosomes” (J Med Chem, 2012):

What was measured:
[1] = Selectivity index, ratio of EC50 for human HEK cells to EC50 for wild type Trypanosoma brucei brucei Lister 427; type: toxicity, cell-based, HEK293; conditions: for selectivity ratio: HEK cells, read-out: Ratio EC50
How it was run: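 Ratio of EC₅₀ in HEK cells to EC₅₀ in wild-type T. b. brucei s427, both from resazurin assays.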

[2] = tested on: Trypanosoma brucei brucei; experiment: Antitrypanosomal activity against diminazene aceturate-resistant TbAT1 gene-deficient Trypanosoma brucei brucei AT1-KO after 3 days by alamar blue assay; type: functional, organism-based
How it was run: (§1)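 Bloodstream-form T. b. brucei (wild-type s427; TbAT1-KO, made from s427 by TbAT1 deletion; B48, selected from TbAT1-KO in vitro on pentamidine, lacking functional HAPT1). Cells were exposed to compound for 48 h, then resazurin (Alamar blue) was added for a further 24 h. A single fluorescence reading gave EC50.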

[3] = tested on: Trypanosoma brucei rhodesiense; experiment: Antitrypanosomal activity against Trypanosoma brucei rhodesiense STIB900 infected in rat L6 cells after 72 hrs by alamar blue assay; type: functional, organism-based
[4] = tested on: Trypanosoma brucei brucei; experiment: Antitrypanosomal activity against diminazene-, pentamidine-, and melaminophenyl arsenical-resistant HAPT1-deficient Trypanosoma brucei brucei B48 after 3 days by alamar blue assay; type: functional, organism-based; how it was run: as §1
L6 = experiment: Cytotoxicity against rat L6 cells after 72 hrs by alamar blue assay; type: cell-based
[5] = Inhibition of Trypanosoma brucei brucei LAPT1 assessed as [3H]-pentamidine uptake after 120 secs by scintillation counting
How it was run: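 LAPT1 transport: late-log trypanosomes from HMI-9/10% FBS culture washed into pH 7.3 HEPES-bicarbonate-glucose buffer; 1 μM final [³H]-pentamidine uptake over 120 s with competitor. Uptake terminated with 2 mM ice-cold pentamidine and oil centrifugation; counted by scintillation, Ki from sigmoid curves; triplicate, at least three separate occasions.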

[6] = Cytotoxicity against human HEK cells after 3 days by alamar blue assay; type: cell-based, HEK293; conditions: Homo sapiens, HEK293, 72 h
How it was run: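 Human embryonic kidney cells tested by resazurin (Alamar blue) assay: 48 h with compound, then 24 h more after dye addition, single reading; EC₅₀ derived.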

[7] = tested on: Trypanosoma brucei brucei; experiment: Resistance factor, ratio of EC50 for diminazene aceturate-resistant TbAT1 gene-deficient Trypanosoma brucei brucei AT1-KO to EC50 for wild type Trypanosoma brucei brucei Lister 427; type: functional
How it was run: (§2)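 Resistance factor is the EC50 in the resistant line (TbAT1-KO or B48) divided by the EC50 in wild-type s427. […] Resistant and wild-type EC50s were compared by Student t-test.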

[8] = tested on: Trypanosoma brucei brucei; experiment: Resistance factor, ratio of EC50 for diminazene-, pentamidine-, and melaminophenyl arsenical-resistant HAPT1-deficient Trypanosoma brucei brucei B48 to EC50 for wild type Trypanosoma brucei brucei Lister 427; type: functional; how it was run: as §2
[9] = tested on: Trypanosoma brucei brucei; experiment: Antitrypanosomal activity against wild type Trypanosoma brucei brucei Lister 427 after 3 days by alamar blue assay; type: functional, organism-based; how it was run: as §1
[10] = Selectivity index, ratio of EC50 for rat L6 cells to EC50 for Trypanosoma brucei rhodesiense STIB900; type: toxicity, cell-based; conditions: for selectivity ratio: L6 cells, read-out: Ratio EC50
How it was run: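 Ratio of EC₅₀ in L6 cells to EC₅₀ against T. b. rhodesiense STIB900, both from Alamar blue assays.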

[11] = Trypanosoma brucei, AT1-KO, 72 h
[12] = Trypanosoma brucei, STIB900, 72 h
[13] = Trypanosoma brucei, Lister 427, 72 h

| Structure (SMILES) | selectivity ratio [1] | EC50 [2, 11] [nM] | EC50 [3, 12] [nM] | EC50 ([4]; Trypanosoma brucei, B48, 72 h) [nM] | EC50 (L6; Rattus norvegicus, L6, 72 h) [nM] | Ki [5] [nM] | EC50 [6] [nM] | Ratio EC50 [7] | Ratio EC50 [8] | EC50 [9, 13] [nM] | selectivity ratio [10] | Ratio EC50 ([1]; hek293) | EC50 [2] [nM] | EC50 [3] [nM] | EC50 [4] [nM] | EC50 (L6; l6) [nM] | EC50 [9] [nM] | Ratio EC50 ([10]; l6) |
| --- | --- | --- | --- | --- | --- | --- | --- | --- | --- | --- | --- | --- | --- | --- | --- | --- | --- | --- |
| O=C(c1ccc(C[P+](c2ccccc2)(c2ccccc2)C2CCCCC2)cc1)c1ccc(C[P+](c2ccccc2)(c2ccccc2)C2CCCCC2)cc1.[Br-].[Br-] | > 1000 | 410 | 430 | 330 | 65800 | 19000 | > 300000 | 1.4 | 1.1 | 300 | 155 |  |  |  |  |  |  |  |
| Cc1ccc(C[P+](c2ccccc2)(c2ccccc2)c2ccccc2)cc1.[Br-] |  |  |  |  |  | 25000 |  | 0.8 | 0.5 |  |  | > 7000 | 33 | 364 | 22 | 12900 | 43 | 35.5 |
| Cc1ccc([P+](Cc2ccc(Oc3ccc(C[P+](c4ccccc4)(c4ccccc4)c4ccc(C)cc4)cc3)cc2)(c2ccccc2)c2ccccc2)cc1.[Br-].[Br-] | 2930 | 77 | 142 | 64 | 3340 |  | 240000 | 0.9 | 0.8 | 82 | 23 |  |  |  |  |  |  |  |
| Cc1ccc([P+](Cc2ccc(Cc3ccc(C[P+](c4ccc(C)cc4)(c4ccc(C)cc4)c4ccc(C)cc4)cc3)cc2)(c2ccc(C)cc2)c2ccc(C)cc2)cc1.[Br-].[Br-] | 2900 | 80 | 99 | 74 | 2330 |  | 233000 | 1 | 0.9 | 80 | 24 |  |  |  |  |  |  |  |
| CC(C)[P+](Cc1ccc(Cc2ccc(C[P+](c3ccccc3)(c3ccccc3)C(C)C)cc2)cc1)(c1ccccc1)c1ccccc1.[Br-].[Br-] | > 680 | 400 | 534 | 430 | 3440 |  | > 300000 | 0.9 | 1 | 440 | 6.4 |  |  |  |  |  |  |  |
| O=C(c1ccc(C[P+](c2ccc(Cl)cc2)(c2ccc(Cl)cc2)c2ccc(Cl)cc2)cc1)c1ccc(C[P+](c2ccc(Cl)cc2)(c2ccc(Cl)cc2)c2ccc(Cl)cc2)cc1.[Br-].[Br-] | 67 | 1370 | 410 | 950 | 7200 |  | 63000 | 1.5 | 1 | 940 | 18 |  |  |  |  |  |  |  |
| Cc1cccc([P+](Cc2ccc(Cc3ccc(C[P+](c4cccc(C)c4)(c4cccc(C)c4)c4cccc(C)c4)cc3)cc2)(c2cccc(C)c2)c2cccc(C)c2)c1.[Br-].[Br-] | 524 | 140 | 231 | 130 | 939 |  | 72600 | 1 | 0.9 | 140 | 4 |  |  |  |  |  |  |  |
| O=C(c1ccc(C[P+](Cc2ccccc2)(c2ccccc2)c2ccccc2)cc1)c1ccc(C[P+](Cc2ccccc2)(c2ccccc2)c2ccccc2)cc1.[Br-].[Br-] | > 370 | 1020 | 480 | 1030 | 32000 |  | > 300000 | 1.3 | 1.3 | 810 | 67 |  |  |  |  |  |  |  |
| COc1ccccc1[P+](Cc1ccc(Oc2ccc(C[P+](c3ccccc3OC)(c3ccccc3OC)c3ccccc3OC)cc2)cc1)(c1ccccc1OC)c1ccccc1OC.[Br-].[Br-] | 2520 | 57 | 153 | 45 | 1270 |  | 141000 | 1 | 0.8 | 56 | 8 |  |  |  |  |  |  |  |
| O=C(c1ccc(C[P+](c2ccc(F)cc2)(c2ccc(F)cc2)c2ccc(F)cc2)cc1)c1ccc(C[P+](c2ccc(F)cc2)(c2ccc(F)cc2)c2ccc(F)cc2)cc1.[Br-].[Br-] | > 350 | 2100 | 450 | 1240 | 77400 |  | > 300000 | 2.5 | 1.5 | 850 | 172 |  |  |  |  |  |  |  |
| Cc1ccc([P+](CCc2ccc(CCc3ccc(CC[P+](c4ccc(C)cc4)(c4ccc(C)cc4)c4ccc(C)cc4)cc3)cc2)(c2ccc(C)cc2)c2ccc(C)cc2)cc1.[Cl-].[Cl-] | 103 | 94 | 27 | 89 | 1090 |  | 12800 | 0.8 | 0.7 | 125 | 40.3 |  |  |  |  |  |  |  |
| CC[P+](Cc1ccc(C(=O)c2ccc(C[P+](CC)(c3ccccc3)c3ccccc3)cc2)cc1)(c1ccccc1)c1ccccc1.[Br-].[Br-] | > 300 | 2100 | 554 | 1760 | > 113000 |  | > 300000 | 2.2 | 1.8 | 970 | > 204 |  |  |  |  |  |  |  |
| Cc1ccc([P+](CCc2ccc(CCCc3ccc(CC[P+](c4ccc(C)cc4)(c4ccc(C)cc4)c4ccc(C)cc4)cc3)cc2)(c2ccc(C)cc2)c2ccc(C)cc2)cc1.[Cl-].[Cl-] | 73 | 43 | 73 | 48 | 645 |  | 5600 | 0.6 | 0.6 | 77 | 8.8 |  |  |  |  |  |  |  |
| CCCC[P+](CCCC)(CCCC)Cc1ccc(C(=O)c2ccc(C[P+](CCCC)(CCCC)CCCC)cc2)cc1.[Br-].[Br-] | > 620 | 1320 | 355 | 1630 | 112000 |  | > 300000 | 2.7 | 3.4 | 480 | 315 |  |  |  |  |  |  |  |
| Cc1ccc([P+](Cc2ccc(C(=O)c3ccc(C[P+](c4ccccc4)(c4ccccc4)c4ccc(C)cc4)cc3)cc2)(c2ccccc2)c2ccccc2)cc1.[Br-].[Br-] | 1450 | 182 | 260 | 183 | 16300 |  | 261000 | 1 | 1 | 180 | 62 |  |  |  |  |  |  |  |
| COc1ccccc1[P+](Cc1ccc(C(=O)c2ccccc2)cc1)(c1ccccc1OC)c1ccccc1OC.[Br-] | 306 | 220 | 376 | 150 | 3970 |  | 63200 | 1.1 | 0.7 | 210 | 10 |  |  |  |  |  |  |  |
| Cc1ccccc1[P+](Cc1ccc(C(=O)c2ccc(C[P+](c3ccccc3)(c3ccccc3)c3ccccc3C)cc2)cc1)(c1ccccc1)c1ccccc1.[Br-].[Br-] | 1100 | 240 | 160 | 220 | 14000 |  | 214000 | 1.2 | 1.1 | 200 | 88 |  |  |  |  |  |  |  |
| Cc1ccc([P+](Cc2ccc(Oc3ccccc3)cc2)(c2ccc(C)cc2)c2ccc(C)cc2)cc1.[Br-] | 1140 | 13 | 2 | 10 | 263 |  | 17600 | 0.8 | 0.7 | 15 | 131 |  |  |  |  |  |  |  |
| COc1ccccc1[P+](Cc1ccc(C(=O)c2ccc(C[P+](c3ccccc3OC)(c3ccccc3OC)c3ccccc3OC)cc2)cc1)(c1ccccc1OC)c1ccccc1OC.[Br-].[Br-] | 1180 | 160 | 200 | 80 | 9000 |  | 131000 | 1.5 | 0.7 | 110 | 45 |  |  |  |  |  |  |  |
| CCC[P+](Cc1ccc(Cc2ccc(C[P+](CCC)(c3ccccc3)c3ccccc3)cc2)cc1)(c1ccccc1)c1ccccc1.[Br-].[Br-] | > 800 | 400 | 799 | 430 | 3270 |  | > 300000 | 1.1 | 1.1 | 373 | 4.1 |  |  |  |  |  |  |  |
